In ChEMBL document CHEMBL3046030, “Implementation of bio-fungicides and seed treatment in organic rice cv. KDML 105 farming” (2009):

Tests used:
Format in all cases: functional
Nigrospora [1] = assay: Antifungal activity against Nigrospora sp. assessed as mycelial growth inhibition after 96 hr by agar overlay method
Outline: (§1)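 Agar overlay method: plant extract or essential oil was mixed into PDA at 0.10, 0.25, 0.50 and 1.00% v/v. A 5 mm plug from a 7-day culture was placed upside down on each plate and incubated 96 h at 25±2°C. Colony diameter was compared with an untreated control as % inhibition = (C−T)/C×100, using four replicates averaged. IC50 was derived by regression of the concentration–response curve.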

Curvularia [2] = assay: Antifungal activity against Curvularia sp. assessed as mycelial growth inhibition at 1% after 96 hr by agar overlay method; outline: as §1
Alternaria solani [3] = assay: Antifungal activity against Alternaria solani assessed as inhibition of spore germination at 0.25% after 24 hr by compound microscopy
Outline: (§2)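 Spores were raised by growing the fungus 3 days at 25±2°C in aqueous PDA, rinsing the mycelium three times in distilled water, and holding it 2 more days. The suspension was adjusted to about 10^6 cfu/mL by hemacytometer and spread on slides carrying a thin PDA layer. An open watch glass held plant extract or essential oil (0.10–1.00% v/v), or sterile water as control. Slides were sealed in moist dishes for 24 h at 25±2°C. Encysted spores were counted at x100, and % inhibition was calculated against control.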

Aspergillus niger [4] = assay: Antifungal activity against Aspergillus niger assessed as inhibition of spore germination at 1% after 24 hr by compound microscopy
Rhizoctonia solani [5] = assay: Antifungal activity against Rhizoctonia solani assessed as mycelial growth inhibition at 1% after 96 hr by agar overlay method
Outline: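 PDA containing plant extract or essential oil (0.10–1.00% v/v) was used for the agar overlay. A 5 mm plug from a 7-day-old R. solani culture was placed upside down, then incubated 96 h at 25±2°C. Colony diameter was measured against a simultaneous untreated control, and inhibition was calculated as [(C−T)/C]×100. Four replicates were averaged.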

Fusarium verticillioides [6] = assay: Antifungal activity against Fusarium verticillioides assessed as inhibition of spore germination at 1% after 24 hr by compound microscopy; outline: as §2
Fusarium verticillioides [7] = assay: Antifungal activity against Fusarium verticillioides assessed as mycelial growth inhibition after 96 hr by agar overlay method; outline: as §1
Bipolaris oryzae [8] = assay: Antifungal activity against Bipolaris oryzae assessed as mycelial growth inhibition after 96 hr by agar overlay method; outline: as §1
Alternaria solani [9] = assay: Antifungal activity against Alternaria solani assessed as mycelial growth inhibition after 96 hr by agar overlay method; outline: as §1
Nigrospora [10] = assay: Antifungal activity against Nigrospora sp. assessed as mycelial growth inhibition at 1% after 96 hr by agar overlay method; outline: as §1
Curvularia [11] = assay: Antifungal activity against Curvularia sp. assessed as inhibition of spore germination at 0.5% after 24 hr by compound microscopy
Fusarium verticillioides [12] = assay: Antifungal activity against Fusarium verticillioides assessed as inhibition of spore germination at 0.5% after 24 hr by compound microscopy; outline: as §2
Fusarium verticillioides [13] = assay: Antifungal activity against Fusarium verticillioides assessed as inhibition of spore germination at 0.10% after 24 hr by compound microscopy; outline: as §2
Curvularia [14] = assay: Antifungal activity against Curvularia sp. assessed as inhibition of spore germination at 0.10% after 24 hr by compound microscopy
Aspergillus niger [15] = assay: Antifungal activity against Aspergillus niger assessed as mycelial growth inhibition at 1% after 96 hr by agar overlay method; outline: as §1
Aspergillus flavus [16] = assay: Antifungal activity against Aspergillus flavus assessed as inhibition of spore germination at 0.25% after 24 hr by compound microscopy
Aspergillus niger [17] = assay: Antifungal activity against Aspergillus niger assessed as inhibition of spore germination at 0.10% after 24 hr by compound microscopy
Bipolaris oryzae [18] = assay: Antifungal activity against Bipolaris oryzae assessed as mycelial growth inhibition at 1% after 96 hr by agar overlay method; outline: as §1
Aspergillus flavus [19] = assay: Antifungal activity against Aspergillus flavus assessed as mycelial growth inhibition after 96 hr by agar overlay method; outline: as §1
Rhizoctonia solani [20] = assay: Antifungal activity against Rhizoctonia solani assessed as inhibition of spore germination at 1% after 24 hr by compound microscopy
Outline: (§3)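 R. solani grown 3 days at 25±2°C in aqueous PDA, rinsed three times with distilled water, then held 2 days to induce spores. Suspension set to about 10^6 cfu/mL by hemacytometer and spread on a thin PDA layer on slides. Watch glass held extract/oil (0.10–1.00% v/v) or sterile water control. Moist sealed chamber, 24 h, 25±2°C; encysted spores counted at x100; % inhibition versus control.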

Curvularia [21] = assay: Antifungal activity against Curvularia sp. assessed as inhibition of spore germination at 0.25% after 24 hr by compound microscopy
Rhizoctonia solani [22] = assay: Antifungal activity against Rhizoctonia solani assessed as inhibition of spore germination at 0.10% after 24 hr by compound microscopy; outline: as §2
Aspergillus flavus [23] = assay: Antifungal activity against Aspergillus flavus assessed as mycelial growth inhibition at 1% after 96 hr by agar overlay method; outline: as §1
Rhizoctonia solani [24] = assay: Antifungal activity against Rhizoctonia solani assessed as inhibition of spore germination at 0.5% after 24 hr by compound microscopy; outline: as §3
Curvularia [25] = assay: Antifungal activity against Curvularia sp. assessed as inhibition of spore germination at 1% after 24 hr by compound microscopy
Aspergillus niger [26] = assay: Antifungal activity against Aspergillus niger assessed as inhibition of spore germination at 0.5% after 24 hr by compound microscopy
Aspergillus niger [27] = assay: Antifungal activity against Aspergillus niger assessed as inhibition of spore germination at 0.25% after 24 hr by compound microscopy
Fusarium verticillioides [28] = assay: Antifungal activity against Fusarium verticillioides assessed as mycelial growth inhibition at 1% after 96 hr by agar overlay method; outline: as §1
Fusarium verticillioides [29] = assay: Antifungal activity against Fusarium verticillioides assessed as inhibition of spore germination at 0.25% after 24 hr by compound microscopy; outline: as §2
Alternaria solani [30] = assay: Antifungal activity against Alternaria solani assessed as inhibition of spore germination at 0.5% after 24 hr by compound microscopy; outline: as §2
Rhizoctonia solani [31] = assay: Antifungal activity against Rhizoctonia solani assessed as inhibition of spore germination at 0.25% after 24 hr by compound microscopy; outline: as §3
Aspergillus flavus [32] = assay: Antifungal activity against Aspergillus flavus assessed as inhibition of spore germination at 0.10% after 24 hr by compound microscopy
Aspergillus flavus [33] = assay: Antifungal activity against Aspergillus flavus assessed as inhibition of spore germination at 1% after 24 hr by compound microscopy
Alternaria solani [34] = assay: Antifungal activity against Alternaria solani assessed as inhibition of spore germination at 1% after 24 hr by compound microscopy; outline: as §2
Curvularia [35] = assay: Antifungal activity against Curvularia sp. assessed as mycelial growth inhibition after 96 hr by agar overlay method; outline: as §1
Alternaria solani [36] = assay: Antifungal activity against Alternaria solani assessed as inhibition of spore germination at 0.10% after 24 hr by compound microscopy; outline: as §2
Aspergillus flavus [37] = assay: Antifungal activity against Aspergillus flavus assessed as inhibition of spore germination at 0.5% after 24 hr by compound microscopy
Aspergillus niger [38] = assay: Antifungal activity against Aspergillus niger assessed as mycelial growth inhibition after 96 hr by agar overlay method; outline: as §1
Rhizoctonia solani [39] = assay: Antifungal activity against Rhizoctonia solani assessed as mycelial growth inhibition after 96 hr by agar overlay method
Outline: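 Agar overlay on PDA with extract or oil at 0.10, 0.25, 0.50 and 1.00% v/v. A 5 mm plug from a 7-day R. solani culture was incubated 96 h at 25±2°C, colony diameter was measured, and % inhibition versus untreated control was calculated in four replicates. IC50 was derived by regression of % inhibition against concentration.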

Alternaria solani [40] = assay: Antifungal activity against Alternaria solani assessed as mycelial growth inhibition at 1% after 96 hr by agar overlay method; outline: as §1
Alternaria solani [41] = assay: Antifungal activity against Alternaria solani at 0.25%
Colletotrichum = assay: Antifungal activity against Colletotrichum sp. at 1%
Curvularia [42] = assay: Antifungal activity against Curvularia sp. at 1%
Aspergillus flavus [43] = assay: Antifungal activity against Aspergillus flavus at 0.25%
Rhizoctonia solani [44] = assay: Antifungal activity against Rhizoctonia solani at 1%
Bipolaris oryzae [45] = assay: Antifungal activity against Bipolaris oryzae at 0.25%
Aspergillus niger [46] = assay: Antifungal activity against Aspergillus niger at 1%
Aspergillus niger [47] = assay: Antifungal activity against Aspergillus niger at 0.25%
Aspergillus flavus [48] = assay: Antifungal activity against Aspergillus flavus at 1%
Nigrospora [49] = assay: Antifungal activity against Nigrospora sp. at 0.25%
Curvularia [50] = assay: Antifungal activity against Curvularia sp. at 0.25%
Rhizoctonia solani [51] = assay: Antifungal activity against Rhizoctonia solani at 0.25%
Fusarium verticillioides [52] = assay: Antifungal activity against Fusarium verticillioides at 1%
Alternaria solani [53] = assay: Antifungal activity against Alternaria solani at 1%
Fusarium verticillioides [54] = assay: Antifungal activity against Fusarium verticillioides at 0.25%
Nigrospora [55] = assay: Antifungal activity against Nigrospora sp. at 1%
Bipolaris oryzae [56] = assay: Antifungal activity against Bipolaris oryzae at 1%

O=C1C2CC=CCC2C(=O)N1SC(Cl)(Cl)Cl (stereo unspecified) [CAPTAN]
growth inhibition (GI) (Nigrospora [1]): 2.82% | growth inhibition (GI) (Curvularia [2]): 9.15% | growth inhibition (GI) (Alternaria solani [3]): 100% | growth inhibition (GI) (Aspergillus niger [4]): 100% | growth inhibition (GI) (Rhizoctonia solani [5]): 17.06% | growth inhibition (GI) (Fusarium verticillioides [6]): 100% | growth inhibition (GI) (Fusarium verticillioides [7]): 12.28% | growth inhibition (GI) (Bipolaris oryzae [8]): 1.11% | growth inhibition (GI) (Alternaria solani [9]): 4.6% | growth inhibition (GI) (Nigrospora [10]): 6.97% | growth inhibition (GI) (Curvularia [11]): 100% | growth inhibition (GI) (Fusarium verticillioides [12]): 100% | growth inhibition (GI) (Fusarium verticillioides [13]): 100% | growth inhibition (GI) (Curvularia [14]): 100% | growth inhibition (GI) (Aspergillus niger [15]): 13.95% | growth inhibition (GI) (Aspergillus flavus [16]): 100% | growth inhibition (GI) (Aspergillus niger [17]): 100% | growth inhibition (GI) (Bipolaris oryzae [18]): 21.1% | growth inhibition (GI) (Aspergillus flavus [19]): 8.13% | growth inhibition (GI) (Rhizoctonia solani [20]): 100% | growth inhibition (GI) (Curvularia [21]): 100% | growth inhibition (GI) (Rhizoctonia solani [22]): 100% | growth inhibition (GI) (Aspergillus flavus [23]): 18.02% | growth inhibition (GI) (Rhizoctonia solani [24]): 100% | growth inhibition (GI) (Curvularia [25]): 100% | growth inhibition (GI) (Aspergillus niger [26]): 100% | growth inhibition (GI) (Aspergillus niger [27]): 100% | growth inhibition (GI) (Fusarium verticillioides [28]): 23.39% | growth inhibition (GI) (Fusarium verticillioides [29]): 100% | growth inhibition (GI) (Alternaria solani [30]): 100% | growth inhibition (GI) (Rhizoctonia solani [31]): 100% | growth inhibition (GI) (Aspergillus flavus [32]): 100% | growth inhibition (GI) (Aspergillus flavus [33]): 100% | growth inhibition (GI) (Alternaria solani [34]): 100% | growth inhibition (GI) (Curvularia [35]): 8.45% | growth inhibition (GI) (Alternaria solani [36]): 100% | growth inhibition (GI) (Aspergillus flavus [37]): 100% | growth inhibition (GI) (Aspergillus niger [38]): 4.06% | growth inhibition (GI) (Rhizoctonia solani [39]): 13.78% | growth inhibition (GI) (Alternaria solani [40]): 2.63%

C=CCc1ccc(O)c(OC)c1 [EUGENOL]
inhibition (INH) (Alternaria solani [41]): 100% | growth inhibition (GI) (Alternaria solani [3]): 24.16% | inhibition (INH) (Colletotrichum): 100% | growth inhibition (GI) (Aspergillus niger [4]): 100% | inhibition (INH) (Curvularia [42]): 97.04% | inhibition (INH) (Aspergillus flavus [43]): 44.22% | growth inhibition (GI) (Fusarium verticillioides [6]): 100% | inhibition (INH) (Rhizoctonia solani [44]): 100% | inhibition (INH) (Bipolaris oryzae [45]): 86.98% | inhibition (INH) (Aspergillus niger [46]): 100% | growth inhibition (GI) (Curvularia [11]): 100% | inhibition (INH) (Aspergillus niger [47]): 70.58% | inhibition (INH) (Aspergillus flavus [48]): 100% | growth inhibition (GI) (Fusarium verticillioides [12]): 100% | growth inhibition (GI) (Fusarium verticillioides [13]): 21.88% | inhibition (INH) (Nigrospora [49]): 50.04% | growth inhibition (GI) (Curvularia [14]): 44.94% | growth inhibition (GI) (Aspergillus flavus [16]): 65.6% | inhibition (INH) (Curvularia [50]): 50.04% | growth inhibition (GI) (Aspergillus niger [17]): 37.59% | growth inhibition (GI) (Rhizoctonia solani [20]): 100% | growth inhibition (GI) (Curvularia [21]): 85.39% | growth inhibition (GI) (Rhizoctonia solani [22]): 93.53% | inhibition (INH) (Rhizoctonia solani [51]): 100% | growth inhibition (GI) (Rhizoctonia solani [24]): 100% | growth inhibition (GI) (Curvularia [25]): 100% | growth inhibition (GI) (Aspergillus niger [26]): 100% | growth inhibition (GI) (Aspergillus niger [27]): 65.6% | growth inhibition (GI) (Fusarium verticillioides [29]): 74.11% | growth inhibition (GI) (Alternaria solani [30]): 65.68% | growth inhibition (GI) (Rhizoctonia solani [31]): 100% | growth inhibition (GI) (Aspergillus flavus [32]): 54% | growth inhibition (GI) (Aspergillus flavus [33]): 100% | inhibition (INH) (Fusarium verticillioides [52]): 100% | inhibition (INH) (Alternaria solani [53]): 100% | growth inhibition (GI) (Alternaria solani [34]): 100% | growth inhibition (GI) (Alternaria solani [36]): 14.41% | growth inhibition (GI) (Aspergillus flavus [37]): 100% | inhibition (INH) (Fusarium verticillioides [54]): 100% | inhibition (INH) (Nigrospora [55]): 98.23% | inhibition (INH) (Bipolaris oryzae [56]): 100%
